Screens as filed in PubChem BioAssay.
Compounds with a hit are over-represented: about 2.2% of the library has one in this group of screens.
GAA850 FXN act: FXN promoter activators, primary screen, cell-based, luciferase luminescence, HEK293 lucGAA850. 360,000 tested, 0.56% active. AID 540364, 2011. activation, % at 6 µM. HEK293 lucGAA850 FXN promoter luciferase reporter, 24 h; percent of 10 µM SAHA response;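 active = activation above the average of all compounds screened plus 3 SD, cutoff fixed separately per campaign, cut at about 7.5% in these data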
NR2E3 ag-1: inhibitors of NR2E3-RetCOR corepressor binding, primary screen, NR2E3 agonist project, biochemical, TR-FRET, GST-NR2E3, biotin-RetCOR; inhibition of corepressor binding, % at 4.78 µM; 1536-well; 320,000 tested, 0.12% active; Photoreceptor-specific nuclear receptor (Homo sapiens), Q9Y5X4;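 active = percent inhibition above the cutoff of mean plus 3 SD of all tested compounds, set per screening campaign, cut at about 20% in these data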
Target sequence (Q9Y5X4 whole entry, looked up): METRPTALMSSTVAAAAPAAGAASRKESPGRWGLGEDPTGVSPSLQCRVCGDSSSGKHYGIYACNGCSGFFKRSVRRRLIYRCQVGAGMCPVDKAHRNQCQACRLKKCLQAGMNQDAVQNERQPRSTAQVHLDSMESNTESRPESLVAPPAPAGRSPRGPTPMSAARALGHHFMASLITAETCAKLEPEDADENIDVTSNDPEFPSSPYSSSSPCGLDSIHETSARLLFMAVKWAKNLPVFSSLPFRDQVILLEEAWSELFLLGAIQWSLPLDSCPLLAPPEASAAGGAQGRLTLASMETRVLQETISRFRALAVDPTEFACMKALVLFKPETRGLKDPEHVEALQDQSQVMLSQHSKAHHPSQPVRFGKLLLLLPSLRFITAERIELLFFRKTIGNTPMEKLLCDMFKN
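System: GST-tagged NR2E3 plus biotinylated RetCOR corepressor; Amount: 1.35 nM GST-tagged NR2E3 final; Dosing: single nominal compound dose of 4.8 µM; Schedule: 5 h incubation at 4 °C; Technique: TR-FRET with europium anti-GST and streptavidin-D2, 340 nm excitation; Controls: biotin wells as high control, 0.6% DMSO wells as low control.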
HIV Env fusion: inhibitors of HIV-1 Env-driven cell-cell fusion, primary screen, HeLa-JRFL effector, CEM21 target cells, luciferase | inhibition, % at 12.3 µM | 360,000 tested, 1.1% active;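 active = mean replicate inhibition score of at least 50 and every replicate individually at or above 50; inconclusive = only one of the two criteria met; inactive = mean below 50 and not all replicates reaching 50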
NR2E3 ag-2: NR2E3 agonists in two-hybrid cells, primary screen, cell-based, luminescence, CHO-S, Gal4-NCOR/VP16-NR2E3 | 360,000 tested, 0.35% active | inhibition of corepressor binding, % at 3.98 µM | Photoreceptor-specific nuclear receptor (Homo sapiens), Q9Y5X4 | luciferase | AID 602229, 2012;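 active = inhibition above the mean of all tested compounds plus 3 SD, cut at about 70% in these data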;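 also: higher means lower luciferase signal from less NR2E3 corepressor binding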
GalR3 antagonist: GalR3 antagonists in HEK293 cells, primary screen, cell-based, fluorescence readout; Galanin receptor type 3 (Homo sapiens), O60755; HEK293 GalR3-CNG cAMP membrane potential fluorescence; galR3 body fused to GalR1 C-terminus; inhibition, % at 3 µM; 360,000 tested, 0.44% active; AID 651719, 2012;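 active = inhibition above the screen-wide average plus 3 SD, cut at about 13% in these data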;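 also: forskolin and galanin both at EC90 stimulate the cells; cAMP rise reported by CNG channel membrane potential dye signal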
Target sequence (O60755 1-299 limits assumed): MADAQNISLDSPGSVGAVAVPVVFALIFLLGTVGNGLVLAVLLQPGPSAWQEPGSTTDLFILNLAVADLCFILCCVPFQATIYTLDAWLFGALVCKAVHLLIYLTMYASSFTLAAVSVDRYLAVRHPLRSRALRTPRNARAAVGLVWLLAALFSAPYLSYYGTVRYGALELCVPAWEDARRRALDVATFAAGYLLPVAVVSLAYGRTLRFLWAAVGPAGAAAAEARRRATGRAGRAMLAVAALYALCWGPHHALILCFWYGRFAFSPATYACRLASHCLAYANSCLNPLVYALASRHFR
V-ATPase pH: regulators of yeast V-ATPase proton pumping, primary screen, pHLuorin cytosolic pH fluorescence; S. cerevisiae; response, % at 10 µM; 350,000 tested, 0.37% active; AID 504577, 2011; in the data active = response mostly above about 7.3%, no sharp cut-off; inactive = mostly below about 5.4%; also: actives read high
Of the large screens only hits and unclear results are named; the others gave an inactive call; [ ] = dose if it differs, or a comment.

CO[C@@H]1CN(C)C(=O)c2cc(NS(=O)(=O)c3ccccc3C)ccc2OC[C@@H](C)N(S(=O)(=O)c2ccccc2)C[C@H]1C	none (no result: GAA850 FXN act, NR2E3 ag-1, NR2E3 ag-2, GalR3 antagonist, V-ATPase pH)
CC1(C)Cc2ccccc2C(/C(=N\Nc2cccc(Cl)c2)C(N)=O)=N1	HIV Env fusion 82
O=c1[nH]c2ccccc2nc1Cc1ccccc1	none (no result: HIV Env fusion)
CCOc1ccc(/C=C/C(=O)c2cc(Br)ccc(=O)c2O)cc1	HIV Env fusion 64
C[C@H](CO)N1C[C@H](C)[C@@H](CN(C)C(=O)NC2CCCCC2)Oc2ccc(NC(=O)Nc3ccc(F)cc3)cc2C1=O	none (no result: GAA850 FXN act, NR2E3 ag-1, NR2E3 ag-2, GalR3 antagonist, V-ATPase pH)
CO[C@H]1CN(C)C(=O)c2cc(NC(=O)C3CCCCC3)ccc2OC[C@@H](C)N(C(=O)c2ccccc2)C[C@@H]1C	none (no result: GAA850 FXN act, NR2E3 ag-1, NR2E3 ag-2, GalR3 antagonist, V-ATPase pH)
COc1ccccc1C#Cc1ccc2c(c1)O[C@@H](CN(C)Cc1ccncc1)[C@H](C)CN([C@H](C)CO)S2(=O)=O	HIV Env fusion 52[16.7 µM] (no result: GAA850 FXN act, NR2E3 ag-1, NR2E3 ag-2, GalR3 antagonist, V-ATPase pH)
Cc1cc(C)cc(N(C(=O)Cc2cccs2)C(C(=O)NC2CCCCC2)c2ccccn2)c1 (stereo not drawn)	HIV Env fusion 118.6
C[C@H](CO)N1C[C@H](C)[C@H](CN(C)CC2CCOCC2)Oc2cc(C#CC3CC3)ccc2S1(=O)=O	none (no result: GAA850 FXN act, NR2E3 ag-1, NR2E3 ag-2, GalR3 antagonist, V-ATPase pH)
CN1C(=O)c2cc(NC(=O)c3ccc(F)c(F)c3)ccc2OC[C@H]2O[C@H](CC(=O)O)CC[C@@H]21	none (no result: GAA850 FXN act, NR2E3 ag-1, NR2E3 ag-2, GalR3 antagonist, V-ATPase pH)
COC(=O)Cn1c(C)nc2ccccc21	none
c1csc(-c2csc3ncnc(NCCCN4CCOCC4)c23)c1	HIV Env fusion 68
COc1ccc(Cl)cc1C1=NOC2(CCC2)C(=O)N1Cc1ccc(NC(C)=O)cc1	HIV Env fusion 66.8 (no result: NR2E3 ag-1, V-ATPase pH)
COc1ccccc1N/C(N)=N/c1nc(CSc2ccc(C)cc2)cc(=O)[nH]1	HIV Env fusion 67
O=C(O)C[C@H]1C[C@H]2c3cc(NC(=O)C4CCC4)ccc3O[C@H]2[C@H](CO)O1	none (no result: GAA850 FXN act, NR2E3 ag-1, NR2E3 ag-2, GalR3 antagonist, V-ATPase pH)
Nc1nc(-c2ccccn2)nc(N)c1Cc1ccccc1F	none
CCOC(=O)Cn1c(=O)sc2ccccc21	none
C[C@@H]1CCCCO[C@@H](CN(C)C(=O)Nc2ccc(F)cc2)[C@H](C)CN([C@@H](C)CO)C(=O)c2cc(NC(=O)Cc3ccccc3)ccc2O1	none (no result: GAA850 FXN act, NR2E3 ag-1, NR2E3 ag-2, GalR3 antagonist, V-ATPase pH)
NNc1ncnc2scc(-c3ccc(Cl)cc3)c12	none
CCOc1cccc(N(C(=O)Cc2cccs2)C(C(=O)NC2CCCCC2)c2cccn2C)c1 (stereo not drawn)	HIV Env fusion 88.7
C/C(=N/NC(=O)OC(C)(C)C)c1ccco1	none
CN1C(=O)c2cc(NC(=O)c3cccc(F)c3)ccc2OC[C@H]2O[C@@H](CC(=O)NC3CCC3)CC[C@H]21	none (no result: GAA850 FXN act, NR2E3 ag-1, NR2E3 ag-2, GalR3 antagonist, V-ATPase pH)
CCN(C[C@H]1N[C@@](CC)(C(=O)OC)[C@H]2C(=O)N(Cc3ccccc3)C(=O)[C@@H]12)S(=O)(=O)c1ccc(C(C)(C)C)cc1	HIV Env fusion 58 (no result: NR2E3 ag-1)
CCCn1c2c(c(=N)c3c1CCC3)CCC2	none
CC(NC(=O)CCn1ccc2cc(S(=O)(=O)N3CCCC3)ccc21)c1ccccc1 (stereo not drawn)	HIV Env fusion 56.6
COCC(=O)Nc1ccc2c(c1)OC[C@@H](C)N(C(=O)c1ccncc1)C[C@H](C)[C@H](OC)CN(C)C2=O	none (no result: GAA850 FXN act, NR2E3 ag-1, NR2E3 ag-2, GalR3 antagonist, V-ATPase pH)
COc1ccc(C2C3=C(CC(C)(C)CC3=O)Oc3ncn(Cc4ccccc4)c(=N)c32)cc1 (stereo not drawn)	HIV Env fusion 61
CN(C)c1ccc2nc3ccc(=[N+](C)C)cc-3sc2c1	HIV Env fusion 85.5
O=C(C[C@@H]1CC[C@@H](NC(=O)C2CCC2)[C@@H](CO)O1)Nc1nccs1	none (no result: GAA850 FXN act, NR2E3 ag-1, NR2E3 ag-2, GalR3 antagonist, V-ATPase pH)
C[C@@]12C(=O)Nc3ccc(F)cc3C(=O)N1[C@H]1c3cc(Br)ccc3OC[C@@H]1[C@@H]2c1ccccc1	HIV Env fusion 57 (no result: NR2E3 ag-1)
CCOC(=O)c1ccc(N2Cc3ccccc3C2=NC(=O)c2cccc([N+](=O)[O-])c2)cc1	GAA850 FXN act 7.8
Cc1ccccc1NC(=S)NCC(c1cccnc1)N(C)C (stereo not drawn)	none
CN(C)S(=O)(=O)c1cccc(NC(=O)CSc2nc3c(cc2C#N)C(=O)CC(C)(C)C3)c1	HIV Env fusion 70
Cc1cc(C(=O)COC(=O)c2ccc(O)cc2)c(C)n1CC1CCCO1 (stereo not drawn)	none
C[C@H](NC(=O)[C@@H]1[C@@H](CO)[C@@H]2Cn3c(ccc(-c4ccncc4)c3=O)[C@@H]2N1C)c1ccccc1	none (no result: GAA850 FXN act, NR2E3 ag-1, NR2E3 ag-2, GalR3 antagonist, V-ATPase pH)
CC1=C(C(=O)OCc2ccc3c(c2)OCO3)C(c2ccc(Cl)cc2)NC(=O)N1 (stereo not drawn)	none (no result: HIV Env fusion)
O=C1NCCc2c1[nH]c1ccc([N+](=O)[O-])cc21	HIV Env fusion 66.5
CC(=O)N1CCN(C(=O)c2cc3c(s2)CCCC3)CC1	V-ATPase pH 18 (no result: NR2E3 ag-1)
COc1ccc(S(=O)(=O)N2CCC(O)(c3ccc(Cl)cc3)CC2)cc1OC	V-ATPase pH 17
C[C@H](CO)N1C[C@H](C)[C@@H](CN(C)Cc2ccc(C(=O)O)cc2)Oc2ccc(NS(=O)(=O)c3ccccc3)cc2C1=O	none (no result: GAA850 FXN act, NR2E3 ag-1, NR2E3 ag-2, GalR3 antagonist, V-ATPase pH)
S=C1NCN(Cc2cccnc2)CN1	none
COc1ccccc1C#Cc1ccc2c(c1)O[C@H](CN(C)Cc1ccncc1)[C@@H](C)CN([C@@H](C)CO)S2(=O)=O	HIV Env fusion 48[16.7 µM] (no result: GAA850 FXN act, NR2E3 ag-1, NR2E3 ag-2, GalR3 antagonist, V-ATPase pH)
O=C(O)Cn1c(=O)c(-c2ccccc2)nc2ccccc21	none
O=C1[C@H]2[C@@H](c3ccc(F)cc3)N3C(=O)N(c4ccccc4)C(=O)[C@@]3(Cc3ccc(Cl)cc3)[C@H]2C(=O)N1C1CCCCC1	GAA850 FXN act 11, HIV Env fusion 100
O=C(C1CCC(CNc2nc(=S)[nH]c3ccccc23)CC1)N1CCN(c2ccccn2)CC1 (stereo not drawn)	HIV Env fusion 65
CC1=C(C(=O)OCc2ccc3c(c2)OCO3)C(c2ccc(F)cc2)NC(=O)N1 (stereo not drawn)	HIV Env fusion 100
CC(=O)C1(C)N(O)C(C)(C)C(c2ccco2)=[N+]1[O-] (stereo not drawn)	HIV Env fusion 58
